CHRM1 PAM = human M1 muscarinic receptor positive allosteric modulators, primary screen, CHO-K1 cells, Fluo-8 calcium fluorescence, 1536-well; CHO-K1 hM1, ACh EC20; 0% = ACh EC20, 100% = maximal ACh; Muscarinic acetylcholine receptor M1 (Homo sapiens), P11229; activation, % at 3 µM; 360,000 tested, 0.088% active; AID 588819, 2011; in the data active means activation above about 19%, passing the limit was not always enough
Target sequence (P11229 whole entry, looked up): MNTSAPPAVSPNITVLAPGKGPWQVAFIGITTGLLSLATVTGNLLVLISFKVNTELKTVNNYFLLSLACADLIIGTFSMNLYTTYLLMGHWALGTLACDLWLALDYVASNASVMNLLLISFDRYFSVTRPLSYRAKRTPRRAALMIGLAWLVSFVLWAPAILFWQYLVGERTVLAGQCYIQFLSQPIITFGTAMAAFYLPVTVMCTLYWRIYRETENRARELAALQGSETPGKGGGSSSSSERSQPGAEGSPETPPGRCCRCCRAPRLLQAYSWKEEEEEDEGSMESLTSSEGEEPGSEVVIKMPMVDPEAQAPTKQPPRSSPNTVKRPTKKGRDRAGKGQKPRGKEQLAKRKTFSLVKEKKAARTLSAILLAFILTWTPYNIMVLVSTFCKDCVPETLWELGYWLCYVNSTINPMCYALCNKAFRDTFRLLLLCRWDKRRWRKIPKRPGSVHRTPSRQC
CHRM1 agonist = human M1 muscarinic receptor agonists, primary screen, Fluo-8 calcium fluorescence, CHO-K1 cells, HTS; CHO-K1 hM1, agonist mode; 0% DMSO, 100% acetylcholine EC100; AID 588814, 2011; activation, % at 3 µM; Muscarinic acetylcholine receptor M1 (Homo sapiens), P11229; 360,000 tested, 0.33% active;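 active means activation above the run's mean compound activation plus 3 SD, cut at about 16% in these data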;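 further: peak over basal fluorescence ratio within a 140 s kinetic read after compound addition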
M5 PAM = human M5 muscarinic receptor positive allosteric modulators, primary screen, CHO-K1 cells, Fluo-8 calcium fluorescence. CHO-K1 hM5, ACh EC20 PAM; 0% = ACh EC20, 100% = ACh EC100. activation, % at 3 µM. 360,000 tested, 0.3% active. AID 624038, 2012;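 active means activation above the run cutoff, the mean activation of all test compounds plus 3 SD, cut at about 18% in these data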
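Test system: CHO-K1 hM5 cells / Doses: single-point, 3 µM nominal / Times: Post-acetylcholine fluorescence recording 140 s / Technique: Fluo-8 calcium fluorescence / Measure: Max/basal fluorescence ratio as % of EC20–EC100 ACh window / Benchmarks: low control EC20 acetylcholine (0%), high control EC100 acetylcholine (100%) / Replicates: one well per compound, no replicates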
M1 antag = human M1 muscarinic receptor antagonists, primary screen, CHO-K1 cells, Fluo-8 calcium fluorescence, 1536-well | Muscarinic acetylcholine receptor M1 (Homo sapiens), P11229 | CHO-K1 hM1, ACh EC80 antagonist | inhibition, % at 3 µM | 360,000 tested, 1.3% active | AID 588852, 2011;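 active means percent inhibition above its own plate's cutoff, namely the mean of that plate's compound wells plus 3 SD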;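 further: peak over basal fluorescence ratio during 140 s after agonist addition; 0% = ACh EC80 plus DMSO and 100% = DMSO alone without agonist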
CHRM5 agonist = human M5 muscarinic receptor agonists, primary screen, CHO-K1 cells, Fluo-8 calcium fluorescence; Muscarinic acetylcholine receptor M5 (Homo sapiens), P08912; CHO-K1 hM5 cells; 0% DMSO wells, 100% maximal acetylcholine response; activation, % at 3 µM; 360,000 tested, 0.19% active; AID 624037, 2012;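 active means activation above the run's mean over test compounds plus 3 SD, cut at about 23% in these data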;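 further: signal is peak over basal fluorescence ratio across the kinetic read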
M5 antag = human M5 muscarinic receptor antagonists, primary screen, CHO cells, Fluo-8 calcium fluorescence | Muscarinic acetylcholine receptor M5 (Homo sapiens), P08912 | CHO-hM5 cells, ACh EC80 | inhibition, % at 3 µM | 360,000 tested, 0.59% active;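 active means inhibition above a per-plate cutoff, the mean of that plate's test compounds plus 3 SD, cut at about 27% in these data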;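 further: 0% = acetylcholine EC80 with DMSO and 100% = DMSO without agonist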
Numbers without * were called inactive; / = no result shown. In the library only some 2% were active in any assay of this set; here they are far more common.

SMILES	CHRM1 PAM	CHRM1 agonist	M5 PAM	M1 antag	CHRM5 agonist	M5 antag
c1ncn(C23CC4CC(CC(C4)C2)C3)n1	7	-5	21*	-11	-3	1
COc1ccccc1C(=O)NC1CC2CCCC(C1)N2Cc1ccccc1 (stereo not given)	-24	-9	-2	39*	-3	4
Cn1ncc2c(=S)[nH]c(=S)[nH]c21	/	/	-6	/	2	0
Cc1ccc(NC2=NC(c3ccc(F)cc3)n3c(nc(C)cc3=O)N2)c(C)c1 (stereo not given)	-14	-7	5	37*	-4	-1
Cc1ccc(CNc2ncnc3cc(Cl)ccc23)cc1	-23	-5	-18	33	2	35*
CC1(C)CC[C@]2(C(=O)O)CC[C@]3(CO)C(=CCC4[C@@]5(C)C[C@H](O)[C@H](O)[C@@](C)(C(=O)O)C5CC[C@]43C)[C@@H]2C1 (stereo not given in full)	27*	8	8	-8	2	12
COc1ccc(CN(C)C[C@@H]2OCCCC[C@H](C)Oc3ccc(NC(=O)Nc4ccc(F)cc4)cc3C(=O)N([C@H](C)CO)C[C@H]2C)cc1	-13	-11	-2	14	-2	4
Cc1ccc(C(C)C)c(OCCCCN2CCNCC2)c1	-3	-8	1	-7	-5	13
Cn1ccc2c(N3c4ccccc4CCc4ccccc43)cc3c(c21)C1CCC3C1 (stereo not given)	-16	-12	0	37*	-1	5
Cc1ccccc1C(=O)Nc1ccc(-c2nc3ccc(C(=O)c4ccccc4)cc3[nH]2)cc1	-9	-3	-23	28*	-4	24
C[C@H](CO)N1C[C@H](C)[C@H](CN(C)C(=O)c2ccc3ccn(C)c3c2)OCc2cnnn2CCCC1=O	10	-1	-1	-17	-1	5
CN(C)c1ccc(C(=O)N2CCC2(C)C(=O)O)cc1 (stereo not given)	-7	-1	-3	5	1	-1
C[C@]12CCC(=O)C=C1CCC1C2CC[C@@]2(C)C1CCC21OCCO1 (stereo not given in full)	2	-4	-5	4	6	-6
CC(C)(C)n1nnnc1C1c2ccccc2C(=O)N1CCc1c[nH]c2ccccc12 (stereo not given)	/	/	-8	/	3	-1
C[C@@]12C(=O)Nc3cc(Cl)ccc3C(=O)N1[C@H]1c3cc(Cl)ccc3OC[C@@H]1[C@@H]2c1ccccc1	-1	-5	-7	-4	-2	10
Cc1cccc(C)c1NC(=O)C(C)n1c(-c2ccc(=O)[nH]c2)nc2ccccc21 (stereo not given)	/	/	-1	/	1	-2
CCCCOc1ccc(C(O)C(CN2CCCCC2)c2ccccc2)cc1 (stereo not given)	-31	-14	-18	35*	-9	22
COC(=O)[C@H](CC(C)C)NC(=O)/C=C/[C@H]1O[C@@H](n2ccc(=O)[nH]c2=O)[C@H](O)[C@@H]1O	-2	-2	-3	-5	5	11
O=c1c2ccccc2sn1-c1ccccc1	8	7	-2	6	20	3
CCCC(C)C(=O)Nc1ncc(S(=O)(=O)c2ccc([N+](=O)[O-])cc2)s1 (stereo not given)	-5	40*	-4	28	49*	10
COc1ccc(N2CCN(C(=O)CCNC(=O)Cn3ccc4ccccc4c3=O)CC2)cc1	4	-2	-11	-6	-1	13
COc1ccc([C@H]2CC(=O)C=C(c3ccc(F)cc3OCc3ccccc3)C2)cc1OC	-15	-1	-24	50*	2	19
COc1cc(/C=N/NC(=O)c2ccc(CN3c4cccc5cccc(c45)S3(=O)=O)cc2)cc(OC)c1O	1	4	-6	5	-2	10
CCOC(=O)c1ccc(NC(=O)CCc2nc(-c3ccccc3)no2)cc1	-10	0	-22	31*	-6	12
COc1cccc(Nc2ncccc2C(=O)Nc2ccccc2)c1	2	-1	19*	6	-8	5
SMILES	CHRM1 PAM	CHRM1 agonist	M5 PAM	M1 antag	CHRM5 agonist	M5 antag
O=C(O)CNc1nc(NCc2ccc(Cl)cc2)ccc1[N+](=O)[O-]	10	-1	0	-19	1	-3
Cc1cn([C@H]2C[C@H](O)[C@@H](/C=C/C(=O)NCc3ccco3)O2)c(=O)[nH]c1=O	8	-2	-2	-32	1	-3
CCCS(=O)(=O)NC(=O)C1(C)CCCN(C(=O)c2cccc(OC(F)(F)F)c2)C1 (stereo not given)	9	-2	2	-10	-1	-5
CC(=O)c1ccc(OCCCC(=O)OCC(=O)N2CCN(S(=O)(=O)c3ccc(C)cc3C)CC2)cc1	-9	3	-15	29*	4	21
CCCCCC(=O)Nc1cccc(C2=NOC3(C2)C[C@H](C(N)=O)N(C(=O)c2ccccc2C(=O)c2ccccc2)C3)c1 (stereo not given in full)	6	-6	4	-5	2	4
Cc1ccc(N(Cc2cc3cccc(C)c3[nH]c2=O)S(=O)(=O)c2ccccc2)c(C)c1	-3	-2	-12	12	-6	28*
COc1ccccc1N1CCN(S(=O)(=O)c2ccc3c(c2)oc(=O)n3C)CC1	12	-3	-13	-22	-2	27*
Cc1ccc([C@H]2C[C@@H](n3cc(-c4ccc(F)cc4)nn3)[C@H](O)CN2C(=O)c2cccs2)cc1	-3	-2	-1	-1	-1	6
CC(C)C[C@H](NC(=O)c1nc[nH]c1C(=O)NCCCCCNC(=O)OC(C)(C)C)C(=O)OC(C)(C)C	-35	-10	-21	61*	-6	-3
O=C1CCCC2=C1C(c1cccc(O)c1)C1=C(N2)c2ccccc2C1=O (stereo not given)	8	-3	18*	0	5	-10
Cc1ccc(C)c(N(C)C(=O)c2ccc3c(=O)n4c(nc3c2)CCCCC4)c1	0	-4	-9	-5	-3	8
Nc1ccc(Nc2ccncc2)cc1	2	-6	-1	-10	-1	-2
COc1ccc(C2/C=C\CN(C(=O)c3ccc(C)cc3)CC(=O)N2Cc2ccc(F)cc2)cc1 (stereo not given)	4	1	18*	-3	1	0
O=C(Cn1cnc2ccccc2c1=O)NCCC(=O)Nc1ccc2c(c1)OCO2	10	-6	9	-10	0	3
